High-throughput results deposited in PubChem by Sanford-Burnham Center for Chemical Genomics.
SENP8 block-1 = inhibitors of human SENP8 protease; Q96LD8; purified SENP8, Z-RLRGG-aminoluciferin cleavage, luminescence; inhibition, % at 10 µM; 330,000 tested, 1.2% active; AID 2540; in the data active = inhibition above about 50%
Target sequence (Q96LD8 whole entry, looked up): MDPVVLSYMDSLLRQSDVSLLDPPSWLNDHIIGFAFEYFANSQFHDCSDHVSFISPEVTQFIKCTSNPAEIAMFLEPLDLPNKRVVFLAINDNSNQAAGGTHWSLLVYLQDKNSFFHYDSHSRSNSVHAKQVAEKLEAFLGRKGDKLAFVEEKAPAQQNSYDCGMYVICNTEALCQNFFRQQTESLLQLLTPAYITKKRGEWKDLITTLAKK
SENP1 FRET inh = SENP1 (human) catalytic domain inhibition; Q9P0U3; recombinant SENP1 catalytic domain, CyPet-SUMO1-YPet FRET cleavage; inhibition, % at 10 µM; 360,000 tested, 0.21% active;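 active = inhibition at least 30% at 10 µM, raw YFP signal under a set limit, fluorescence ratio 0.5 to 1.5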
Target sequence (Q9P0U3 419-644 limits assumed): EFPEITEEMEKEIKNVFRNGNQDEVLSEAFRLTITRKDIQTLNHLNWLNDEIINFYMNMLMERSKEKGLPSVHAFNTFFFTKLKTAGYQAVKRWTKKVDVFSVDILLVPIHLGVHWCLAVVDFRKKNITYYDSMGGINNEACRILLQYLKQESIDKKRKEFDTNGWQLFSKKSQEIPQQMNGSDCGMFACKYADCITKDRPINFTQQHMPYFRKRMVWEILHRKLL
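material = recombinant human SENP1 catalytic domain, His6-tagged | quantity = 20 pM enzyme | reagent = 25 nM SUMO1 FRET substrate | compound dosing = 10 µM single point, 0.5% DMSO | timing = 50 min enzyme reaction, room temperature, light-protected | detection = FRET, CFP and YFP emission | control set = no-enzyme low, enzyme-DMSO high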
SENP6 block = SENP6 protease inhibition. Q9GZR1. Recombinant SENP6 catalytic domain, aminoluciferin luminescence. inhibition, % at 10 µM. 330,000 tested, 1.8% active. AID 2599;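 active = inhibition above about 50% at the single tested dose, limit read from the data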
SENP7 inh = inhibitors of human SENP7 protease; Q9BQF6; 330,000 tested, 1.5% active; inhibition, % at 5 µM; recombinant SENP7, Z-RLRGG-aminoluciferin luminescence, 40 min;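 active = inhibition above about 50% at the single test dose, limit read from the data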
NRP1-CendR mod = modulators of CendR peptide binding to human neuropilin-1; O14786; FAM-RPARPAR peptide binding to NRP-1, fluorescence polarization; inhibition, % at 25 µM; 360,000 tested, 0.85% active; AID 602438;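 active = inhibition or corrected inhibition above about 18%, plus a signal ratio from 0.5 to 1.5, limit read from the data, passing the limit was not always enough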
SENP8 block-2 = inhibitors of human SENP8 protease; recombinant SENP8, Nedd8 substrate fluorescence; 360,000 tested, 0.64% active; inhibition, % at 20 µM; in the data active = inhibition mostly above about 40%, no sharp cut-off; inactive = mostly below about 27%
SENP8 conf = human SENP8 inhibition, confirmed; shares compounds with SENP7 inh; inhibition, % at 12.5 µM; 6,200 tested, 40% active; Recombinant SENP8, Z-RLRGG-aminoluciferin luminescence, 60 min;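 active = mean inhibition across replicates above about 50%, limit read from the data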
SENP6 confirm = human SENP6 inhibition, confirmed; inhibition, % at 12.5 µM; 6,200 tested, 58% active; shares compounds with SENP7 inh; recombinant SENP6, Z-RLRGG-aminoluciferin luminescence
SENP7 confirm = human SENP7 inhibition, confirmed. 6,200 tested, 69% active. recombinant SENP7, Z-RLRGG-aminoluciferin luminescence, 40 min. shares compounds with SENP7 inh. inhibition, % at 12.5 µM
Casp3 SENP sel = caspase-3 inhibition (SENP selectivity assay); shares compounds with SENP7 inh; purified caspase-3, Z-DEVD-aminoluciferin luminescence, 60 min; 6,200 tested, 60% active; AID 488918; inhibition, % at 12.5 µM;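 active = mean inhibition above about 50%, limit read from the data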
Target sequence (P42574 28-227 limits assumed): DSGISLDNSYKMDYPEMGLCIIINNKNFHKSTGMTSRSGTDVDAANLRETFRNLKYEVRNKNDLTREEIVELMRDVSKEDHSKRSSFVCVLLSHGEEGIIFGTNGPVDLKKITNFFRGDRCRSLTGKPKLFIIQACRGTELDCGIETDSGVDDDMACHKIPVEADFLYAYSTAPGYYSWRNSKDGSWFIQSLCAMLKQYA
Luc interf = interferes with luciferase luminescence in SENP counter-screen. shares compounds with SENP7 inh. Pre-incubated SENP8/Z-RLRGG-aminoluciferin, luciferase luminescence interference. AID 488919. 6,200 tested, 39% active. inhibition, % at 12.5 µM;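 active = mean inhibition above about 50% when retested at one dose, limit read from the data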
A number is an active result; - = inactive; . = no result given. This is a sample that favours compounds with a hit; in the whole collection about 3.3% have one here.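 Rule for the calls, unless noted: active = mean inhibition above about 50% in the one-dose retest (limit read from the data); inactive = the rest.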

SMILES | SENP8 block-1 | SENP1 FRET inh | SENP6 block | SENP7 inh | NRP1-CendR mod | SENP8 block-2 | SENP8 conf | SENP6 confirm | SENP7 confirm | Casp3 SENP sel | Luc interf
O=c1oc(Nc2ccccc2Cl)nc2ccccc12 | . | - | . | . | - | - | . | . | . | . | .
Cn1cnc([N+](=O)[O-])c1Cl | - | - | - | - | - | - | . | . | . | . | .
Cc1cccc(OCC(=O)Nc2nnc(-c3ccco3)s2)c1 | - | - | - | - | - | - | . | . | . | . | .
COc1ccc(C(=O)Nc2ccccc2C(=O)Nc2cc(C)ccn2)cc1 | 58 | - | 64 | - | - | - | - | - | - | - | -
O=C(CSc1ccccn1)N/N=C/c1cc([N+](=O)[O-])ccc1O | - | - | 52.2 | - | - | 26.8 | - | - | 65.2 | 57.9 | -
O=S1(=O)CC(N2CCC(c3ccccc3)CC2)CN1Cc1ccccc1 (stereo unspecified) | . | - | . | . | - | - | . | . | . | . | .
CSCC[C@H](CO)NC(=O)[C@H]1O[C@@H](n2cnc3c(N)ncnc32)[C@H](O)[C@@H]1O | . | - | . | . | - | - | . | . | . | . | .
C[C@H](CO)N1C[C@H](C)[C@@H](CN(C)S(=O)(=O)c2ccccc2)Oc2ccc(NC(=O)CCC(F)(F)F)cc2C1=O | - | - | - | - | - | - | . | . | . | . | .
N#Cc1ccsc1NC(=O)COC(=O)c1cc(Br)ccc1O | 88.7 | - | 94.6 | 84.9 | - | - | 75.4 | 81.8 | 86.6 | 70.4 | -
Cc1oc(-c2ccc3c(c2)OCCO3)cc1C(=O)O | 97 | - | 99 | 98 | - | - | 98 | 101 | 104 | 99 | 99
CCc1ccc(C(=O)Nc2nc3ccccc3[nH]2)cc1 | 93.6 | - | 95.7 | 97.4 | - | - | 55.5 | 76.1 | 86.4 | 84.2 | -
CC1CCN(c2ccc(/C=C(\C#N)c3nn(-c4ccccc4)c(N)c3C#N)cc2[N+](=O)[O-])CC1 | - | - | - | - | - | - | . | . | . | . | .
COc1cc(C)ccc1S(=O)(=O)NC(=O)C1(C)CCN1C(=O)Cc1ccc(Cl)cc1Cl (stereo unspecified) | . | - | . | . | - | - | . | . | . | . | .
CSc1ccccc1NC(=O)Nc1cccc(Cl)c1Cl | - | - | - | - | - | - | . | . | . | . | .
CC(=O)Nc1ccc2nc(NC(=O)c3ccco3)sc2c1 | - | - | 68.3 | 66.3 | - | - | 57.2 | 54.3 | 85.9 | 84.5 | -
N#Cc1ccsc1NC(=O)COC(=O)c1ccc2ccccc2c1 | 84.4 | - | 90.7 | 86.2 | - | - | - | 66.8 | 99.6 | 79.9 | -
CC(=O)Nc1ccc(CN2C(=O)C(C)(C)ON=C2c2ccc(NC(C)=O)cc2)cc1 | . | - | . | . | - | - | . | . | . | . | .
COc1ccccc1Cc1c(-c2ccccc2)nc2ccc(Br)cn12 | . | - | . | . | - | - | . | . | . | . | .
COc1ccc(NC(=O)c2ccc(OCC3CCCO3)cc2)cc1Cl (stereo unspecified) | - | - | 55 | 67 | - | - | - | - | 73 | - | -
O=C(NCc1ccc(Cl)c(Cl)c1)c1cc(C2CCCCN2C(=O)c2cccs2)on1 (stereo unspecified) | . | - | . | . | - | - | . | . | . | . | .
COc1cccc(-c2oc3c(c2C#CC2(N)CCCCC2)C(O)CCC3)c1 (stereo unspecified) | . | - | . | . | - | - | . | . | . | . | .
O=C(Nc1ccccc1)c1ccc(NC(=O)C2CC2)cc1 | - | - | 57.9 | 61.9 | - | - | - | - | 66.6 | 63.6 | -
COC(=O)c1ccccc1Nc1ccccc1 | - | - | - | - | - | - | . | . | . | . | .
CC1=C(C(=O)N2CCOCC2)CC(CC(=O)NCc2cccc3ccccc23)C(=O)N1Cc1ccc(C(C)(C)C)cc1 (stereo unspecified) | . | - | . | . | - | - | . | . | . | . | .
COc1ccc(CC(=O)NC(C)c2nnc(SCC(=O)c3ccc(OC)cc3)n2C)cc1 (stereo unspecified) | - | - | - | - | - | - | . | . | . | . | .
SMILES | SENP8 block-1 | SENP1 FRET inh | SENP6 block | SENP7 inh | NRP1-CendR mod | SENP8 block-2 | SENP8 conf | SENP6 confirm | SENP7 confirm | Casp3 SENP sel | Luc interf
CCOC(=O)C1(C)C=C(Nc2ccc(OC)cc2)C(=O)N1c1ccc(OC)cc1 (stereo unspecified) | - | - | - | - | - | - | . | . | . | . | .
Nc1ccc(-c2nc3c(ccc4ccccc43)[nH]2)cc1 | - | - | 59.3 | - | - | - | - | - | - | - | -
COc1ccccc1NC(=O)CCSc1ccc(C)cc1 | - | - | 51 | - | - | - | - | - | 63 | - | -
O=C(Nc1ccc(OCc2ccccc2)cc1)Nc1cccnc1 | - | - | - | - | - | - | . | . | . | . | .
Nc1c(-c2ccc(Cl)cc2)nnn1-c1ccccc1 | - | - | 51 | - | - | - | - | - | 65 | 50 | -
COc1ccc2c(c1)Cc1sc(NC(=O)c3ccco3)nc1-2 | 88.0 | - | 91.7 | 94.6 | - | - | - | - | 87.3 | 63.7 | 78.4
CCCCSc1nc2c(cnn2-c2ccccc2)c(=O)n1N | - | - | 81.7 | 68.4 | - | - | 68.8 | 66.6 | 88.0 | 62.9 | -
O=C(NCCc1c[nH]c2ccccc12)c1[nH]c(C(F)(F)F)nc1-c1ccccc1 | . | - | . | . | - | - | . | . | . | . | .
Nc1c(-c2ccccc2)cnn1-c1ccc(C(=O)O)cc1 | - | - | - | 53 | - | - | - | - | 76 | 66 | 60
Cc1nc(C)c(-c2csc(Nc3ccc(Cl)cn3)n2)s1 | . | - | . | . | - | - | . | . | . | . | .
Cc1cc(F)ccc1C(O)c1ncc(-c2ccccc2C(F)(F)F)[nH]1 (stereo unspecified) | . | - | . | . | - | - | . | . | . | . | .
Cc1ccc(C2CC(c3ccccc3)=NN2c2ccccc2)o1 (stereo unspecified) | - | - | - | 55 | - | - | - | - | - | - | -
CCn1cc(C(=O)NCc2ccccc2F)c(=O)c2ccc(C)nc21 | - | - | - | - | - | - | . | . | . | . | .
Cc1ccc(Nc2nc(-c3cccnc3)cs2)cc1C | 55 | - | 74 | 58 | - | - | - | 68 | 88 | - | -
O=C(Nc1ccccc1)c1ccc2ccccc2n1 | 65 | - | 73 | 73 | - | - | - | 70 | 89 | 65 | -
CC(=O)/C(=C/N(C)C)C(=O)Nc1ccc(Cl)cc1Cl | 78 | - | - | - | - | - | 70 | 66 | 92 | 81 | 77
O=c1cc(-c2ccccc2)oc2c1CCCC2 | . | - | . | . | - | - | . | . | . | . | .
COC(=O)[C@]12CCCCC=C1N(Cc1ccc3c(c1)OCO3)C(=O)[C@H](CC(=O)NCCC(C)C)C2 | . | - | . | . | - | - | . | . | . | . | .
Cn1c2nc(=O)n(-c3ccccc3)c(=O)c-2nc2c1CCCC2 | . | - | . | . | - | - | . | . | . | . | .
Cc1ccccc1Nc1nc(N)nc(COC(=O)CCS(=O)(=O)c2ccccc2)n1 | - | - | - | - | - | - | . | . | . | . | .
CCC(=O)Oc1ccc(C(=O)Nc2ccc3c(c2)OCO3)cc1 | - | - | 64.3 | 73.2 | - | - | - | 56.1 | 62.1 | 71.3 | -
